Results taken from ChEMBL document CHEMBL1147053, “HIV protease inhibitors block the zinc metalloproteinase ZMPSTE24 and lead to an accumulation of prelamin A in cells” (Proc Natl Acad Sci U S A, 2007).
Calls of active or inactive are those of the source. The calls are words filed in the database; no cut-off is given here.

What was measured:
[1] = tested on: HeLa; assay: Toxicity in human HeLa cells transfected with GFP-prelamin A construct assessed as accumulation of uncleaved protein at 20 uM by Western blot; assay type: cell-based
Outline: (§1)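 Cells were transiently transfected at 80% confluency with a GFP fused to the C-terminal 118 aa of prelamin A. Four hours later, the medium was changed to MEM/10% FBS and drug was added for 18 h (overnight). Uncleaved and cleaved fusion protein were resolved on Western blots probed with anti-GFP and anti-prelamin A antibodies.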

[2] = Toxicity in mouse fibroblast cells assessed as accumulation of prelamin A at 20 uM after 10 days by Western blot; assay type: cell-based; details: 240 h
Outline: (§2)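 WT mouse fibroblasts were treated 10 days with drug (NVP at 200 and 400 μM; STV at 20 and 40 μM; LPV at 20 μM) or DMSO vehicle. Prelamin A accumulation was assessed on Western blots of cell extracts.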

[3] = Toxicity in mouse fibroblast cells assessed as accumulation of prelamin A at 40 uM after 10 days by Western blot; assay type: cell-based; details: 240 h; outline: as §2
[4] = tested on: HEK293; assay: Toxicity in HEK293 cells transfected with GFP-prelamin A construct assessed as accumulation of uncleaved protein by Western blot; details: human
[5] = biological target: T1, CAAX prenyl protease 1 homolog (Mus musculus, UniProt Q80W54); assay: Inhibition of mouse ZMPSTE24 expressed n delta ste24 delta rce1 yeast
T1 sequence (Q80W54 whole entry): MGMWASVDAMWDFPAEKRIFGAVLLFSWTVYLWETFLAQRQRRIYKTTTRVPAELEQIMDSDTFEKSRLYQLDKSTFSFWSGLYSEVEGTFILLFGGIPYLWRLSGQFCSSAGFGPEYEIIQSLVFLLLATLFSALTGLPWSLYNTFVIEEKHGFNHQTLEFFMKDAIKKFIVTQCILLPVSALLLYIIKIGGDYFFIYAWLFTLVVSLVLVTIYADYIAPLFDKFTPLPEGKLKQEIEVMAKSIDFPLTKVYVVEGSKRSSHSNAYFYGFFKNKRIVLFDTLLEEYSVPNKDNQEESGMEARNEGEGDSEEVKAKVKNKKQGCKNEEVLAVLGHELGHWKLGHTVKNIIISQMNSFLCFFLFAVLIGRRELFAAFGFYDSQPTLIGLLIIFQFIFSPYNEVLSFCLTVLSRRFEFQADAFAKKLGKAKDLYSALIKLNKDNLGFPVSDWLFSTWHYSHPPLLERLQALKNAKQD
Outline: (§3)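 Coupled endoproteolysis/methylation assay. Δste24Δrce1 yeast membranes overexpressing mouse ZMPSTE24 or RCE1 (5 μg) plus CH2733 Ste14p membranes (8 μg) were incubated with farnesylated 15-mer a-factor peptide (5 μM for ZMPSTE24, 25 μM for RCE1) and 20 μM [¹⁴C]SAM in 100 mM Tris·HCl pH 7.5 for 30 min at 30°C. Reactions were stopped with NaOH/SDS, and base-releasable [¹⁴C]methanol was measured by vapor diffusion. IC50 values were fitted.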

[6] = biological target: T2, CAAX prenyl protease 2 (Mus musculus) (UniProt P57791); assay: Inhibition of mouse RCE1 expressed in delta ste24 delta rce1 yeast; outline: as §3
T2 sequence (whole entry): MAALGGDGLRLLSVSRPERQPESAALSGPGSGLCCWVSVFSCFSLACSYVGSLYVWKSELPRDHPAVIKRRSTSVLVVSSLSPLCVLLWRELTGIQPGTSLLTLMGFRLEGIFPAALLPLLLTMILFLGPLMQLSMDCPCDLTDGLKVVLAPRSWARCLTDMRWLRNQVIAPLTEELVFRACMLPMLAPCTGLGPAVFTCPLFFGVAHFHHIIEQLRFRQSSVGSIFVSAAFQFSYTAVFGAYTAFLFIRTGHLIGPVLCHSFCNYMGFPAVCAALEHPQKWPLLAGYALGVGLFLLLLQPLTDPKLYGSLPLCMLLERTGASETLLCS

[7] = Toxicity in mouse fibroblast cells assessed as accumulation of prelamin A at 20 uM after 48 hrs by Western blot; assay type: cell-based
Outline: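 Mouse fibroblasts were exposed 48 h to drug (20 μM), FTI (5 μM) or DMSO. Prelamin A was detected on Western blots of cell extracts.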

[8] = Inhibition of farnesyl transferase
Outline: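 FTase (50 ng) was incubated with 500 nM [³H]FPP and 1 μM recombinant H-Ras substrate for 10 min at 30°C, with or without drug. Protein was precipitated and glass-fibre filtered, and incorporated radiolabelled isoprenoid was counted by scintillation. Values are the mean of triplicate determinations.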

[9] = Toxicity in mouse fibroblast cells assessed as accumulation of prelamin A at 200 uM after 10 days by Western blot; assay type: cell-based; details: 240 h
Outline: (§4)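 Wild-type mouse fibroblasts were grown at 37 °C in 5% CO₂ in MEM or DMEM with 10% FBS, 2 mM L-glutamine and vitamin/amino acid supplements. Cells were exposed for 10 days to drug (200 mM DMSO stock) or DMSO vehicle. Extracts were run on 4–12% Bis-Tris gels and immunoblotted for lamin A/C, prelamin A (antiserum "b", 1:4,000) and actin.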

[10] = Toxicity in mouse fibroblast cells assessed as accumulation of prelamin A at 400 uM after 10 days by Western blot; assay type: cell-based; details: 240 h; outline: as §4
[11] = Toxicity in human AG07095 cells assessed as accumulation of prelamin A at 20 uM after 10 days by Western blot; assay type: cell-based; details: 240 h
Outline: (§5)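 WT human fibroblasts were cultured in MEM or DMEM with 10% FBS at 37°C, 5% CO₂, then treated 10 days with drug (20 μM), FTI (5 μM) or DMSO. Western blots were probed for lamin A/C, prelamin A antisera "a" (nonfarnesylated only) and "b", and actin. Prelamin A was quantified by image analysis relative to lamin C and to mature lamin A.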

[12] = tested on: Fibroblast; assay: Effect on change in ZMPSTE24 protein level in mouse fibroblasts at 20 uM after 10 days by Western blot; assay type: functional, cell-based
[13] = tested on: Fibroblast; assay: Effect on change in ZMPSTE24 mRNA expression level in mouse fibroblasts at 20 uM after 10 days by PCR; assay type: functional, cell-based
[14] = tested on: Fibroblast; assay: Effect on HDJ2 farnesylation in mouse fibroblast cells at 20 uM after 24 hrs by Western blot; assay type: functional, cell-based
Outline: (§6)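 Wild-type fibroblasts exposed 24 h to drug (20 μM) or DMSO vehicle, with GGTI-298 (15 μM) and FTI (5 μM) run alongside. Isoprenylation was judged by band mobility on Western blots. HDJ-2 extracts were resolved on 15% acrylamide/0.08% bisacrylamide SDS/PAGE; Rap1A was probed with anti-Rap1A and anti-Rap1 antibodies.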

[15] = tested on: HEK293; assay: Toxicity in HEK293 cells transfected with GFP-prelamin A construct assessed as accumulation of uncleaved protein at 20 uM by Western blot; assay type: cell-based; details: human, hek293, 20 µM; outline: as §1
[16] = Toxicity in RCE1 deficient mouse fibroblast cells assessed as accumulation of prelamin A at 20 uM after 24 hrs by Western blot; assay type: cell-based
Outline: (§7)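 Rce1−/− or Icmt−/− mouse embryonic fibroblasts were treated 24 h with drug (20 μM) or DMSO, with FTI (5 μM) as a comparator. Extracts were run on 4–12% Bis-Tris gels and Western blotted for lamin A/C and prelamin A, using antiserum "b", which recognises both farnesylated and nonfarnesylated forms.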

[17] = tested on: Fibroblast; assay: Effect on Rap1A isoprenylation in mouse fibroblast cells at 20 uM after 24 hrs by Western blot; assay type: functional, cell-based; outline: as §6
[18] = Toxicity in ICMT deficient mouse fibroblast cells assessed as accumulation of prelamin A at 20 uM after 24 hrs by Western blot; assay type: cell-based; outline: as §7
[19] = Toxicity in human AG08470 cells assessed as accumulation of prelamin A at 20 uM after 10 days by Western blot; assay type: cell-based; details: 240 h; outline: as §5
[20] = biological target: Protein-S-isoprenylcysteine O-methyltransferase (Homo sapiens) (UniProt O60725); assay: Inhibition of human ICMT expressed in yeast assessed as methylation of N-acetyl-farnesylcysteine
Sequence of Protein-S-isoprenylcysteine O-methyltransferase (Homo sapiens) (O60725 whole entry): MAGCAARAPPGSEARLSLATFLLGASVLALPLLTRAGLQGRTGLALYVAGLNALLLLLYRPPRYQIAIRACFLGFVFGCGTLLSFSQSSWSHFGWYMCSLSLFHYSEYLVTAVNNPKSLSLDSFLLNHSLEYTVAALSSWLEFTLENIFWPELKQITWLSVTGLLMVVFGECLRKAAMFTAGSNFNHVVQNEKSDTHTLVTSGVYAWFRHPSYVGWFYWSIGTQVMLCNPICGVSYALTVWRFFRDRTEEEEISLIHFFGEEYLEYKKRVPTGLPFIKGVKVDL

IC50 [5] [µM] | Activity [6] | Activity [8] | SMILES | Activity [1] | Activity [2] | Activity [7] | other results
1.2 | inactive |  | CCC[C@@]1(CCc2ccccc2)CC(O)=C([C@H](CC)c2cccc(NS(=O)(=O)c3ccc(C(F)(F)F)cn3)c2)C(=O)O1 [TIPRANAVIR] |  |  |  | Activity [4]: Toxic
18.4 | inactive | inactive | Cc1cccc(C)c1OCC(=O)N[C@@H](Cc1ccccc1)[C@@H](O)C[C@H](Cc1ccccc1)NC(=O)[C@H](C(C)C)N1CCCNC1=O [LOPINAVIR] | Toxic | Toxic | Toxic | Activity [11]: Toxic; Activity [12]: inactive; Activity [13]: inactive; Activity [14]: inactive; Activity [15]: Toxic; Activity [16]: Toxic; Activity [17]: inactive; Activity [18]: Toxic; Activity [19]: Toxic; Activity [20]: inactive

The next lines start with the compound.

SMILES | IC50 [5] [µM] | Activity [6] | Activity [8] | Activity [1] | Activity [2] | Activity [7] | other results
Cc1cn([C@H]2C=C[C@@H](CO)O2)c(=O)[nH]c1=O [STAVUDINE] |  |  |  | Non-toxic | Non-toxic |  | Activity [3]: Non-toxic
COC(=O)N[C@H](C(=O)N[C@@H](Cc1ccccc1)[C@@H](O)CN(Cc1ccc(-c2ccccn2)cc1)NC(=O)[C@@H](NC(=O)OC)C(C)(C)C)C(C)(C)C [ATAZANAVIR] |  |  | inactive | Toxic |  | Toxic | 
Cc1ccnc2c1NC(=O)c1cccnc1N2C1CC1 [NEVIRAPINE] |  |  |  | Non-toxic |  |  | Activity [9]: Non-toxic; Activity [10]: Non-toxic
